According to PubChem BioAssay:
Values without a mark were called inactive. Results filed as inconclusive are left out. Active and inactive are the calls of the source.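 The calls were made as follows, unless noted: active = cell viability at or below a set limit in both duplicate runs, the limit being the all-compound median minus 4 SD (cut at about 23% in these data, passing the limit was not always enough); inconclusive = no clear call, values can overlap the other calls; inactive = the rest.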

Key:
[1] = S. cerevisiae growth inhibition in permissive medium (OD615), pilot counter-assay for S. cerevisiae lifespan shortening project, permissive growth control (AID 705;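 active = growth inhibition above 25% in both replicates, a cutoff set 3 SD above the mean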); conditions: OD615, 24 h, at 10 µM, stronger effect = higher value
How it was run: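 Test system: Saccharomyces cerevisiae strain carrying genetically modified DeaD replicative-lifespan system; buffer or medium: SC raffinose/galactose permissive medium; dosing: one dose 10 µM, DMSO 0.25% final; times: 24 h exposure, 30 °C; measured by: OD at 615 nm; read-out basis: growth inhibition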

[2] = S. cerevisiae growth inhibition in restrictive medium, OD615, pilot screen, restrictive growth control, yeast lifespan reduction project (AID 706;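 active = growth inhibition above a set limit, 3 SD over mean compound inhibition, in both replicates, cut at about 43% in these data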;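 also: modified DeaD lifespan yeast strain shifted to restrictive glucose medium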); conditions: OD615, 48 h, at 10 µM, stronger effect = higher value
How it was run: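 material = engineered S. cerevisiae DeaD strain | buffer or medium = glucose-based CSMM-D restrictive medium | dosing = one concentration, 10 µM final, 0.25% DMSO | schedule = 4 h pre-growth plus 48 h compound exposure, 30 °C | detection = OD615 absorbance reading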

[3] = doxorubicin toxicity protection in MRP-1 cells – H69AR cells, CellTiter-Glo, duplicate, MRP-1 activator project, pilot screen (AID 807;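 active = viability increase at or above a cutoff of the median across tested compounds plus 3 SD, cut at about 8.5% in these data, passing the limit was not always enough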;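 also: compound pretreatment 18-22 h then 72 h combined with doxorubicin; 0% = doxorubicin alone and 100% = vehicle without doxorubicin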); conditions: H69AR viability with doxorubicin, CellTiter-Glo luminescence; at 10 µM; stronger effect = higher value
[4] = viability of HCT116 without oncogenic beta-catenin – human colon tumor cells, pilot screen (AID 823); conditions: HCT116 beta-catenin knockout viability, CellTiter-Glo, 60 h; at 10 µM; stronger effect = lower value;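 also: 0% = wells killed by 20 µM Hyamine and 100% = untreated DMSO cell wells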
[5] = viability of PTEN-null HCT116 cells – cell-based, HCT116 clonal line, CellTiter-Glo, pilot screen (AID 824;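 active = viability at or below 27.92% in each of two runs, the all-compound median minus 4 SD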;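 also: 0% = 20 µM Hyamine control and 100% = vehicle cell control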); conditions: HCT116 PTEN-deleted viability, 60 h, at 10 µM, stronger effect = lower value
[6] = RAM pathway blockade in budding yeast – dse1pr::URA3 reporter, 5-FOA selection, pilot screen (AID 869;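 active = inhibition over a set limit, the all-compound mean plus 3 SD, in both replicate runs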;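 also: 0% = DMSO wells with no growth and 100% = 10 µM 1-NA-PP1 with full growth; RAM network block rescues cells from 5-FOA so hits raise OD615 growth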); conditions: S. cerevisiae dse1pr::URA3 5-FOA growth, OD615, 2 d; at 10 µM; stronger effect = higher value; strain carries analog-sensitive mutant Cbk1 kinase
[7] = RAM signaling pathway blockade in yeast – S. cerevisiae, Pdr1DBD-CYC8 efflux-inhibited sensitized strain, primary screen (AID 1298;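 active = RAM network inhibition above 8.4% in each of two replicates, 3 SD over the compound average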;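 also: 0% = DMSO untreated cells without growth and 100% = 10 µM 1-NA-PP1 full growth; higher means more yeast growth rescued from 5-FOA killing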); conditions: S. cerevisiae cbk1-as DSE1-URA3 strain, 5-FOA growth OD615, 2 d; at 50 µM; stronger effect = higher value

SMILES | growth inhibition [1] [%] | growth inhibition [2] [%] | viability increase [3] [%] | viability [4] | viability [5] [%] | inhibition [6] [%] | RAM network inhibition [7] [%]
Cc1c(C(=O)NCCN2CCOCC2)oc2ccc(S(=O)(=O)N3CCCCCC3)cc12 | -3.55 | -1.55 | -2.1 | 86.1% | 90.6 | 1.15 | -1.39
CCOc1cc(C(=O)NC(C)COC)cc(OCC)c1OCC (stereo not drawn) | -4.84 | -8.48 | -2.05 | 104% | 104 | 0.785 | 0.53
COc1ccc(CN(C)C2CCCCC2)cc1 | -16.4 | -4.68 | 0.58 | 95.9% | 99 | 1.12 | 4.95
Cn1c(C(=O)Nc2ccc3c(c2)OCCO3)cc2c(=O)n(C)c3ccccc3c21 | -14.2 | -2.83 | -7.31 | 72.5% | 64.3 | 1.94 | 4.95
O=C(Nc1ccon1)c1cccc(C(F)(F)F)c1 | -9.21 | -5.36 | 2.41 | 104% | 101 | 0.075 | 0.62
COc1nc(Nc2ccc(C(C)=O)cc2)nc(OC)n1 | 0.42 | -4.17 | -4.04 | 99.5% | 97.9 | 1.75 | 6.28
O=C(O)CSCC(=O)c1ccccc1 | -6.96 | -1.74 | 0.58 | 107% | 101 | 1.15 | -0.89
Cc1ccccc1-n1c(Cn2c(=O)sc3ccccc32)nnc1SCC(=O)N1CCOCC1 | -5.92 | -11.6 | -1.91 | 102% | 100 | 1.56 | 1.01
CCCNC(=O)N1CCN(c2nc(C(C)C)c3c(c2C#N)CC(C)(C)OC3)CC1 | -12.9 | -6.2 | 2.34 | 68.8% | 61.5 | 2.17 | 8.42
O=C(c1oc(=O)c2ccccc2c1-c1ccccc1)N1CCN(C2CCCCC2)CC1 | -7.33 | -0.045 | -1.86 | 95.5% | 97.4 | 1.16 | 6.22
COC(=O)c1ccsc1NC(=O)c1ccc2c(c1)OCCO2 | 2.02 | -2.86 | -4.78 | 81% | 68.1 | 1.8 | 2.08
COc1ccccc1NC(=O)CSc1nc2ncccc2[nH]1 | -4.5 | 17.8 | -1.01 | 101% | 98.2 | 0.975 | 3.83
C=CCn1c(SCC(=O)N2CCOCC2)nc(O)c(Cc2ccccc2)c1=O | -12.9 | -8.77 | 1.77 | 99.4% | 98.5 | 1.49 | 1.73
Cc1cc2oc(C(=O)NCc3ccncc3)c(C)c2cc1C | -3.59 | 10.7 | 0.54 | 96.4% | 89.6 | 0.7 | -0.89
CC(C)Cc1nc(C(N)=O)c2[nH]c(=O)n(-c3ccc(F)cc3)c2n1 | -21.3 | -27.8 | -2.13 | 100% | 91.2 | 3.68 | 8.63
COc1cccc(C2CC(=O)N3CN(c4cccc(Cl)c4C)CSC3=C2C#N)c1OC (stereo not drawn) | 5.33 | 19.4 | -4.11 | 73.2% | 63.9 | 3.38 | 7.39
CCn1c(SCC(=O)NCC2CCCO2)nc2c(c1=O)SC(C)C2 (stereo not drawn) | -2.03 | -29.9 | -1.87 | 103% | 98 | 0.93 | 2.66
COc1ccc(N(CC(=O)NCc2cccs2)S(=O)(=O)c2c(C)nn(C)c2C)cc1 | -2.88 | -15.2 | -3.49 | 88.6% | 86.9 | 0.535 | -0.27
CC(=O)c1ccc(Nc2cc(C)nc3nc(C)nn23)cc1 | -0.07 | -9.04 | -3.3 | 103% | 100 | 0.72 | -1.56
Cc1ccc2c(c1)c1c(n2CC(O)CNC(CO)(CO)CO)CCCC1 (stereo not drawn) | -2.98 | -11.3 | -1.14 | 94.9% | 90.8 | 0.175 | -0.57
COc1ccc(OC)c(NC(=O)C2CCCNC2=O)c1 (stereo not drawn) | -6.08 | -1.6 | -1.67 | 95.1% | 94.5 | 1.33 | 1.33
NC(=O)C1(N2CCCCC2)CCN(C(=O)c2cccs2)CC1 | -8.17 | -16.6 | 0.57 | 105% | 92.3 | 0.955 | 1.19
O=C(NO)c1ccc(C(=O)N(C2CCCCC2)C2CCCCC2)cc1 | -0.05 | 5.84 | -5.78 | 17.2% (active) | 36.1 | 0.64 | -1.08
O=C(Sc1nnc(-c2ccccc2)o1)N1c2ccccc2Sc2ccccc21 | 15.4 | 21.9 | -4.17 | 85.1% | 89.7 | 2.49 | 3.79
